FXN GAA850 act – frataxin GAA850 promoter activation | HEK293 lucGAA850 FXN promoter luciferase reporter, 24 h; percent of 10 µM SAHA response | activation, % at 6 µM | 0.56% of 360,000 active;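 active = activation above the average of all compounds screened plus 3 SD, cutoff fixed separately per campaign, cut at about 7.5% in these data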
AHR act – activates the human aryl hydrocarbon receptor; activation, % at 5 µM; 2.5% of 320,000 active; AHR-responsive luciferase reporter cells, luminescence; AID 2796; P35869; in the data active = activation above about 47%
m5-HT2A agonist – activates the mouse 5-HT2A serotonin receptor; P35363; CHO-K1 mHTR2A beta-arrestin complementation, luminescence; percent of 30 µM serotonin response; activation, % at 7.6 µM; 0.66% of 360,000 active; AID 624169;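 active = activation above a run cutoff, the mean activation of all tested compounds plus 3 SD, cut at about 14% in these data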
Target sequence (P35363 whole entry, looked up): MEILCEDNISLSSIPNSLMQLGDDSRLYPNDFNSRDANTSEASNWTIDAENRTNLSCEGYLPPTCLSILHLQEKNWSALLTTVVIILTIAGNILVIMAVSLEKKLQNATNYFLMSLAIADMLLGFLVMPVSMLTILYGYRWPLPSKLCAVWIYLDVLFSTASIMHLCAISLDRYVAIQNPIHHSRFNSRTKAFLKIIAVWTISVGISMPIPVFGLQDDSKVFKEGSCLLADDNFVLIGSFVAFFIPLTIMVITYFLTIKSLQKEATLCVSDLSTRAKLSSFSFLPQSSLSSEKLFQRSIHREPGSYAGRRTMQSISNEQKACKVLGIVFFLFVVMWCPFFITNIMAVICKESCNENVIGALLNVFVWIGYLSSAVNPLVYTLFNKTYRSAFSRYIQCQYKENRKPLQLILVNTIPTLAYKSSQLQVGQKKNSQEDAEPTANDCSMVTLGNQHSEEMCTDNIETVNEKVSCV
MC4R antagonist – blocks human MC4R cAMP signaling. MC4R-expressing cells, MTII-stimulated cAMP, LANCE TR-FRET. P32245. inhibition, % at 6.5 µM. 0.48% of 360,000 active;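 active = inhibition above its plate's cutoff, the mean of tested wells on that plate plus 3 SD, cut at about 29% in these data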
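System – human MC4R-expressing U2OS cells · Also added – Melanotan II · Dosing – one concentration, 6.5 µM nominal · Timing – 30-min compound, 1-h challenge, 1-h detection, room temperature · Measured by – Eu-cAMP/anti-cAMP TR-FRET, emission 671 nm · Replicates – singlicate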
MC4R ag barr – activates human MC4R beta-arrestin recruitment; 0.98% of 360,000 active; activation, % at 8.9 µM; U2OS MC4R beta-arrestin complementation, luminescence; percent of melanotan II response, DMSO zero; P32245;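 active = activation above a per-plate cutoff, the mean activation of sample wells on that plate plus 3 SD, cut at about 8% in these data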
GAA30 FXN cntr – counter-screen for GAA850 frataxin promoter activators: GAA30 promoter activation; shares compounds with FXN GAA850 act; HEK293 lucGAA30 FXN promoter luciferase, 24 h; DMSO = 0%, 5 µM ipriflavone = 100%; activation, % at 6 µM; 66% of 1,900 active;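 active = mean activation above the mean of solvent-only control wells plus 3 SD, cut at about 22% in these data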;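 note: counterscreen of GAA850 promoter hits where activity marks nonselective or luminescence artifacts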
FXN GAA850 conf – confirmation of GAA850 frataxin (FXN) promoter activators; 86% of 1,900 active; activation, % at 6 µM; HEK293 lucGAA850 FXN promoter luciferase reporter, 24 h; 100% = activation by SAHA; shares compounds with FXN GAA850 act; AID 588351;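 active = mean activation above a set limit taken from the primary screen, cut at about 8% in these data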
Numbers stand for hits; . = inactive; / = not tested or not shown. Hits are enriched below; roughly 4.7% of the tested compounds scored in any of these assays.

SMILES	FXN GAA850 act	AHR act	m5-HT2A agonist	MC4R antagonist	MC4R ag barr	GAA30 FXN cntr	FXN GAA850 conf
COc1nc(N)nc(NC23CC4CC(CC(C4)C2)C3)n1	9.2	.	.	.	.	57	20
CCCCNC(=O)N(O)C1N(/N=C/c2ccccc2F)C(=S)SC1(C)C (stereo not drawn)	8.4	.	.	.	.	26	.
Cc1nnc(SCc2cccc3ccccc23)s1	7.6	.	.	.	.	80	29
COc1ccccc1C(=O)Nc1ccc(C(=O)/C=C/c2cccs2)cc1	8.5	.	.	.	.	22.5	12.6
C[C@H]1CN([C@@H](C)CO)C(=O)c2c(c3ccccc3n2C)-c2ccccc2CO[C@H]1CN(C)Cc1cccc(F)c1	11.9	/	.	.	.	23.3	9.9
Cc1ccc(C(=O)Nc2ccncc2)cc1[N+](=O)[O-]	.	.	.	.	.	/	/
COc1cccc(-c2sc3ccc(OC)cc3c2-c2ccc(O)cc2)c1	.	.	.	.	.	/	/
CCC1CCC2(CC1)NC(=O)N(CC(=O)Nc1ccc(OC)c(Cl)c1)C2=O (stereo not drawn)	.	.	.	.	.	/	/
Cn1cc([N+](=O)[O-])c(C(=O)N/N=C/c2ccc3c(c2)OCO3)n1	.	.	.	.	.	/	/
CC(NC(=O)COC(=O)[C@@H]1CCCN1S(=O)(=O)c1ccccc1F)C12CC3CC(CC(C3)C1)C2 (stereo partly drawn)	8.8	.	.	.	.	28	15
CC(=O)Nc1cccc(-c2cc(C)c3cc4c(cc3n2)OCO4)c1	.	/	.	.	.	/	/
O=C(CSc1nc2nn(-c3ccccc3)c(=O)c-2c2n1CCCCC2)Nc1ccc(F)c(F)c1	.	.	.	.	.	/	/
O=C(O)c1ccc(/C=N/Nc2nc3ccccc3[nH]2)cc1	.	.	.	.	.	/	/
Nc1ccc2cc3[nH]c4cc(N)ccc4c3nc2c1	11.7	/	.	.	.	.	.
C/C=C/c1ccc(OCCCCN(C)Cc2ccccc2)c(OC)c1	9.5	.	.	.	.	.	13
CC(/C=C/c1ccco1)=N/NC(=O)Cc1cccs1	8.2	.	.	.	.	37	18
O=c1c(Cl)c(NCCCO)cnn1-c1nc2ccccc2[nH]1	29	.	.	.	.	61	54
C[C@@H]1CN([C@@H](C)CO)S(=O)(=O)c2ccc(Br)cc2O[C@H]1CN(C)C(=O)c1cccc(F)c1	.	/	.	.	.	/	/
Cc1ccc(Cn2cc(SCC(=O)Nc3nccs3)c3ccccc32)cc1	.	.	.	.	.	/	/
O=C(N[C@H]1c2ccccc2C[C@H]1O)[C@H]1O[C@@H](n2ccc(=O)[nH]c2=O)[C@H](O)[C@@H]1O	/	/	.	/	/	/	/
CCN(CC)c1ccc(S(=O)(=O)N2CCCCC2)cc1NC(=O)CSCc1c(C)noc1C	10.4	/	.	.	.	.	22.2
CCc1ccc(Oc2cc(Cl)nc(N)n2)cc1	7.7	.	.	.	.	103	36
CC(=O)N/C(=C\c1ccccc1)C(=O)OCC(=O)NC(C)C12CC3CC(CC(C3)C1)C2 (stereo not drawn)	13	.	.	.	.	30	13
OC[C@@H]1CN(CCN2CCOCC2)C[C@H](n2cnc3c(NCc4ccc(F)cc4)ncnc32)O1	.	/	.	.	.	/	/
COc1ccc(O)cc1CN1CCN(c2ncc(Cc3ccccc3)cn2)CC1	/	/	.	/	/	/	/
SMILES	FXN GAA850 act	AHR act	m5-HT2A agonist	MC4R antagonist	MC4R ag barr	GAA30 FXN cntr	FXN GAA850 conf
CC(=O)n1cc([C@@H]2C=C(C(=O)N3CCN(Cc4ccccc4)CC3)O[C@H](OCc3ccc(CO)cc3)C2)c2ccccc21	.	.	.	.	.	/	/
COc1ccc2c(c1)OC[C@H]1[C@H]2N2C(=O)CN(CCc3c[nH]c4ccccc34)C(=O)[C@@]2(C)[C@H]1c1ccccc1	7.8	.	.	.	.	22	18
OCC[C@H]1C[C@H](O)[C@@H](O)[C@@]2(CCc3ccccc3O2)O1	.	.	.	.	.	/	/
Cc1ccc(NC(=O)CSc2nn(-c3ccc(Cl)cc3)c(=S)s2)cc1S(=O)(=O)N(C)C	10.4	.	.	.	.	.	.
Cc1c(C(=O)N/N=C/c2cccc(O)c2)nnn1-c1nonc1N	.	.	.	.	.	/	/
COc1ccc(OC)c(C2CC(=O)Nc3c2c(=O)[nH]c2ncnn32)c1 (stereo not drawn)	.	.	.	.	.	/	/
CCOC(=O)N1CCN(C(=O)c2ccc(NS(C)(=O)=O)cc2)CC1	9.4	.	.	.	.	27	17
Cc1ccc([N+](=O)[O-])c(NC(=O)COC(=O)CCNS(=O)(=O)c2cccs2)c1C	.	/	.	.	.	/	/
CCCCNc1nc(N)nc(-c2cc(Cl)ccc2O)n1	14	.	.	.	.	133	73
Nc1nc(SCc2ccc(Cl)cc2Cl)ns1	7.9	.	.	.	.	50.0	15.1
Cc1nn2cc(-c3ccc(Cl)cc3)cnc2c1Cl	7.7	.	.	.	.	119.2	37.0
COc1ccc(N2C(=O)CC(N(CCc3ccc(OC)c(OC)c3)C(=S)Nc3ccccc3)C2=O)cc1 (stereo not drawn)	8.4	.	.	.	.	.	11
O=C(CN1CCN(S(=O)(=O)c2ccc(F)c(Cl)c2)CC1)N1CCNC1=O	.	.	.	.	.	/	/
Cc1cc(Cl)c2oc(C(=O)N3CCN(C(=O)c4ccco4)CC3)c(C)c2c1	9.8	.	.	.	.	114.3	39.6
CC(C)C[C@@]12C(=O)N(c3cccc(F)c3)C(=O)N1[C@H](c1ccc(Cl)cc1)[C@@H]1C(=O)N(C3CCCCC3)C(=O)[C@@H]12	16	.	.	.	.	25	14
O=c1c(Oc2ccccc2F)coc2cc(OCc3cnn(-c4ccccc4)c3)ccc12	.	.	.	.	.	/	/
Cc1ccc(CN(C)C(=O)CSc2nnc3n2CCCCC3)c(C)c1	.	.	.	.	.	/	/
COC(=O)CC1OCC=C2CN3CCC45C6=CC(=O)C(=O)C([N+](=O)[O-])=C6NC4C1C2CC35 (stereo not drawn)	.	/	.	.	.	/	/
CC(C)CC1C(=O)N(Cc2cn(CC3CCCCC3)nn2)CCS(=O)(=O)N1Cc1ccc(-c2ccc(F)nc2)cc1 (stereo not drawn)	.	/	.	.	.	/	/
Cc1cccc(C)c1NC(=O)C(CCc1ccccc1)N1CCC(c2ccccc2)CC1 (stereo not drawn)	/	/	.	/	/	/	/
CCOC(=O)C1=C(CSc2nc(-c3ccccc3)ccc2C#N)OC(N)=C(C#N)C1c1ccc(OC)cc1 (stereo not drawn)	8.9	.	.	.	.	66	25
O=C(C[C@H]1C[C@@H]2c3cc(NS(=O)(=O)c4ccccc4)ccc3O[C@@H]2[C@H](CO)O1)N1CCOCC1	.	/	.	.	.	/	/
COc1ccc(-c2nc(-c3ccccn3)no2)cc1	.	.	.	.	.	/	/
COc1ccccc1C(=O)C1Nc2ccccc2-c2nnc(SC)nc2O1 (stereo not drawn)	8.8	.	.	.	.	.	.
Cc1cccc(NC(=O)Nc2cccc(C#N)c2)n1	8.0	.	.	.	8.2	90	70
O=c1[nH]c2cc3ccccc3cc2nc1-c1nnnn1C1CCCC1	/	/	.	/	/	/	/
O=C(c1ccc(Cl)cc1)c1oc2ccccc2c1CS(=O)c1ccc(Cl)cc1 (stereo not drawn)	.	.	.	.	.	/	/
COc1ccc(-c2nc3ccccc3nc2-c2ccccc2)cc1OC	.	.	.	.	.	/	/
CCCN(Cc1ccccc1)C(=S)Nc1cccc(C)c1C	.	.	.	.	.	/	/

Assay outcomes deposited in PubChem by The Scripps Research Institute Molecular Screening Center.
